Structures are written as SMILES. pIC50: −log10 of the molar value. Where only a bound is given, the exact number is not on record here.

The target of the first assay is T1, Xanthine dehydrogenase/oxidase (Bos taurus, UniProt P80457). The experiment in a line: Inhibition of bovine Xanthine oxidase assessed as reduction in uric acid level by spectrophotometry.
T1 sequence (P80457 whole entry): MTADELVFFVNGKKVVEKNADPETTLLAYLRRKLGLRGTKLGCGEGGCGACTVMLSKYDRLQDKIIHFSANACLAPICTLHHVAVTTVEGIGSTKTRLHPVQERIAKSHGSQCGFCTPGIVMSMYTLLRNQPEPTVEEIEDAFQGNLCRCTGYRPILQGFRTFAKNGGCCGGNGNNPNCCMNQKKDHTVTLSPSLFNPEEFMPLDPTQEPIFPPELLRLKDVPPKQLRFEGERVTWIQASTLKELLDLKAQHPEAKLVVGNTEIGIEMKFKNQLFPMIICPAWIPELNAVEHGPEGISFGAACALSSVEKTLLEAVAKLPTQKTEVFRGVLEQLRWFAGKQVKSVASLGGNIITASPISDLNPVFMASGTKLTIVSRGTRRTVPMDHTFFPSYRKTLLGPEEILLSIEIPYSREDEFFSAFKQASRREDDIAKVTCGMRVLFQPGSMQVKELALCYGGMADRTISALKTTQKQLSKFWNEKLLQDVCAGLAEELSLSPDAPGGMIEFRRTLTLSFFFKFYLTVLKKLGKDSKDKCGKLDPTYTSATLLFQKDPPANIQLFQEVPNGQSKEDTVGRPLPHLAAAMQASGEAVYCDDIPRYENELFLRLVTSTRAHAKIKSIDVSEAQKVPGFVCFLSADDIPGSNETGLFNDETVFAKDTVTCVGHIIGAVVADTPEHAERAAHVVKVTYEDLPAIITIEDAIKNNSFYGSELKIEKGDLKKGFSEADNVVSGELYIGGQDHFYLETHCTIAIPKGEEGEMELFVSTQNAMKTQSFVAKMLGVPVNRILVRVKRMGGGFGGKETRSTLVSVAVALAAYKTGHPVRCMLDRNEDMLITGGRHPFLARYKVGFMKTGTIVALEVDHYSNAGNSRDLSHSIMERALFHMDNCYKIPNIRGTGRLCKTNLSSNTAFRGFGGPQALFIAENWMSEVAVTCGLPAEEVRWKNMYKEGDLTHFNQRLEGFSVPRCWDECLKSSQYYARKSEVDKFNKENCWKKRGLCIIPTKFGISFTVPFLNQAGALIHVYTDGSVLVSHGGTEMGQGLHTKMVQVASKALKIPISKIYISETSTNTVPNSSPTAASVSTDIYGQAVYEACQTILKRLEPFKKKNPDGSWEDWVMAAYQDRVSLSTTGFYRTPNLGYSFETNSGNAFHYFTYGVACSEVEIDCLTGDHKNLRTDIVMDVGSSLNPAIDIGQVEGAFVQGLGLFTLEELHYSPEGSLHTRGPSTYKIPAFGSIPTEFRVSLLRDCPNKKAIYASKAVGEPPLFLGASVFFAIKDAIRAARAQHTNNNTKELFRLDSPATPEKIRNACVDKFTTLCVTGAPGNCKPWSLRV
Details: not given
What is called pIC50 is the IC50 on a negative log10 scale, so that one unit is a factor of ten. On to `Cc1ccccc1COc1cc(O)cc2oc3cc(O)c(O)cc3c(=O)c12`, for which the pIC50 was 5.15.
On the same count and under the same terms, the figure for `O=c1c2cc(O)c(O)cc2oc2cc(O)cc(OCc3ccc(Br)cc3)c12` is 4.70; for `O=c1c2cc(O)c(O)cc2oc2cc(O)cc(OCc3ccccc3Cl)c12` it is 5.19; for `Cc1ccc(COc2cc(O)cc3oc4cc(O)c(O)cc4c(=O)c23)cc1` it is 5.24.
Still for that read-out and setting: with `O=c1c2cc(O)c(O)cc2oc2cc(O)cc(OCc3ccc(Cl)cc3)c12` the figure was 5.33.
On the same count and under the same terms, with `N#Cc1ccc(COc2cc(O)cc3oc4cc(O)c(O)cc4c(=O)c23)cc1` the figure was 5.33.
Regarding `Cc1cccc(COc2cc(O)cc3oc4cc(O)c(O)cc4c(=O)c23)c1`, the pIC50 was 4.87.

The next assay addresses T1, Xanthine dehydrogenase/oxidase. The assay is described as follows: Inhibition of bovine Xanthine oxidase assessed as reduction in uric acid level at 10 ug/ml by spectrophotometry. The note with it: cattle. Summed up:
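Single-concentration screen at 10 μg/mL. XO activity was followed spectrophotometrically as uric acid formation at 293 nm and reported as percent inhibition. Below 60% inhibition at this concentration was recorded as not active.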
By inhibition is commonly meant how much of the control response was suppressed. Regarding `N#Cc1ccccc1COc1cc(O)cc2oc3cc(O)c(O)cc3c(=O)c12`, the inhibition at 10 µg/mL was below 60%.
Same read-out and setting: the figure for `O=c1c2cc(O)c(O)cc2oc2cc(O)cc(OCc3ccc(Cl)cc3Cl)c12` is below 60%.
Consider `O=c1c2cc(O)c(O)cc2oc2cc(O)cc(OCc3ccc([N+](=O)[O-])cc3)c12`, for which the inhibition at 10 µg/mL was below 60%.
The same measure, in the same setting: the figure for `O=c1c2cc(O)c(O)cc2oc2cc(O)cc(OCc3ccccc3F)c12` is below 60%; for `N#Cc1cccc(COc2cc(O)cc3oc4cc(O)c(O)cc4c(=O)c23)c1` it is below 60%; for `O=c1c2cc(O)c(O)cc2oc2cc(O)cc(OCc3cccc(F)c3)c12` it is below 60%.
The same measure, in the same setting: the figure for `O=c1c2cc(O)c(O)cc2oc2cc(O)cc(OCc3c(Cl)cccc3Cl)c12` is below 60%; for `O=c1c2cc(O)c(O)cc2oc2cc(O)cc(OCc3ccccc3Br)c12` it is below 60%.
Same read-out and setting: with `O=c1c2cc(O)c(O)cc2oc2cc(O)cc(OCc3cccc([N+](=O)[O-])c3)c12` the figure was below 60%; with `O=c1c2cc(O)c(O)cc2oc2cc(O)cc(OCc3ccc(F)cc3)c12`, below 60%.
On to `O=c1c2cc(O)c(O)cc2oc2cc(O)cc(OCc3cccc(Br)c3)c12`, for which the inhibition at 10 µg/mL was below 60%.
Still for that read-out and setting: with `O=c1c2cc(O)c(O)cc2oc2cc(O)cc(OCc3cccc(Cl)c3)c12` the figure was below 60%; with `O=c1c2cc(O)c(O)cc2oc2cc(O)cc(OCc3ccccc3[N+](=O)[O-])c12`, below 60%.

Values taken from ChEMBL document CHEMBL1795214, “Discovery of novel xanthone derivatives as xanthine oxidase inhibitors” (Bioorg Med Chem Lett, 2011).
